Here are results for 1 compound from ChEMBL document CHEMBL4033789, “Discovery of a New Four-Leaf Clover-Like Ligand as a Potent c-MYC Transcription Inhibitor Specifically Targeting the Promoter G-Quadruplex” (J Med Chem, 2018).

The subject of data set [1] is SiHa. Briefly: Cytotoxicity against human SiHa cells assessed as reduction in cell viability after 24 hrs by MTT assay. The format is functional, cell-based. In outline:
(§1)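 Cells seeded at 5.0×10^3 per well, exposed to compound for 24 h; MTT (2.5 mg/mL) added for 4 h, formazan dissolved in DMSO, OD read at 570 nm. Triplicate; IC50 from curves of mean OD against concentration.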

The subject of data set [2] is SiHa. The data set is described as follows: Induction of apoptosis in human SiHa cells assessed as early apoptotic cells at 5 uM after 24 hrs by Annexin V-FITC/propidium iodide-staining based flow cytometric analysis. The format is functional.
Data set [3] can be described thus: Stabilization of Bcl2 G-quadruplex DNA in human SiHa cells assessed as effect on Bcl2 mRNA level at 1.25 to 5 uM fter 6 hrs by RT-PCR method. The format is ADME, cell-based. In outline:
(§2)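 SiHa cells (2.0×10^5 per well) treated 6 h; total RNA (2 µg) reverse-transcribed with oligo dT18 and M-MLV at 42 °C for 1 h, 85 °C for 5 min; PCR: 95 °C 5 min, then 30 cycles of 95 °C 30 s, 58 °C 30 s, 72 °C 40 s; products checked on agarose gel.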

Data set [4] in a line: Binding affinity to up to 1 uM c-MYC promoter G-quadruplex pu22 DNA (unknown origin) after 1 min by fluorescence titration method. An outline of the steps: (§3)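 Oligonucleotide stock added stepwise to fixed-concentration compound in 10 mM Tris-HCl pH 7.2, 100 mM KCl; equilibrated ≥1 min after each addition, emission read with excitation at 350 nm. KD from fitting titration data to the Benesi–Hildebrand equation; 1:1 stoichiometry checked by Job plot.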

Data set [5] in a line: Binding affinity to 1 uM KRAS promoter G-quadruplex DNA (unknown origin) at 1 uM after 1 min by fluorescence spectroscopic analysis. The format is ADME. An outline of the steps: (§4)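 Fluorescence emission spectra of 1 µM compound mixed with 1 µM pre-annealed oligonucleotide (G-quadruplexes folded in 100 mM KCl by heating to 95 °C for 5 min, slow cooling), in Tris-HCl buffer.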

The test system of data set [6] is Mus musculus. Briefly: Toxicity in nude BALB/c mouse xenografted with human SiHa cells assessed as viscera weight reduction at 5 to 20 mg/kg, ip administered every other day for 24 days. The format is organism-based. Conditions: in vivo, 576 h. In outline:
(§5)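 BALB/c nude mice, 5 weeks old, implanted subcutaneously in right flank with 1×10^7 SiHa cells; at ~50 mm3 tumor, 10 per group dosed ip every other day for 24 days, saline control; body weight measured daily, viscera weighed at sacrifice; mean ± SEM, Student's t test versus saline.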

Data set [7] is described as follows: Stabilization of KRAS G-quadruplex DNA in human SiHa cells assessed as effect on […] mRNA level at 1.25 to 5 uM fter 6 hrs by RT-PCR method. The format is ADME, cell-based. An outline of the steps: as §2
For data set [8], the system named is SiHa. Briefly: Antitumor activity against human SiHa cells xenografted in nude BALB/c mouse assessed as tumor growth inhibition at 5 to 20 mg,kg, ip administered every other day for 24 days. The format is functional, organism-based. The conditions noted are these: TDE = time-dependent effect. In outline: (§6)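 BALB/c nude mice (5 weeks old) given 1×10^7 SiHa cells subcutaneously in right flank; at ~50 mm3 tumor volume, randomized (10 per group) and dosed intraperitoneally every other day for 24 days; controls got equal-volume saline. Caliper volume as 1/2 × length × width2; tumors weighed at end; inhibition rate = (1 − mean treated tumor weight/mean control tumor weight) × 100%.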

The nature of data set [9]: Binding affinity to c-KIT1 promoter G-quadruplex DNA (unknown origin) after 1 min by fluorescence titration method. The format is ADME. In outline: as §3
For data set [10], the system named is SiHa. The data set is described as follows: Antitumor activity against human SiHa cells xenografted in nude BALB/c mouse assessed as tumor growth inhibition at 20 mg,kg, ip administered every other day for 24 days. The format is functional. An outline of the steps:
as §6

The nature of data set [11]: Binding affinity to KRAS promoter G-quadruplex DNA (unknown origin) after 1 min by fluorescence titration method. The format is ADME. In outline: as §3
The test system of data set [12] is A-375. Briefly: Cytotoxicity against human A375 cells assessed as reduction in cell viability after 24 hrs by MTT assay. The format is functional, cell-based. The conditions noted are these: A-375, 24 h. In outline:
as §1

The subject of data set [13] is SiHa. Briefly: Induction of cell cycle arrest in human SiHa cells assessed as upregulation of p27 protein levels after 24 hrs by Western blot analysis. The format is functional, cell-based. In outline:
(§7)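 SiHa cells (2.0×10^5 per well) treated 24 h, lysed at 4 °C for 30 min, supernatant cleared at 15,000 rpm; protein measured by BCA, 30 µg resolved on 10% SDS-PAGE, transferred to nitrocellulose, blocked in 5% milk/TBS-Tween 1 h, primary antibodies overnight at 4 °C, HRP secondaries 2 h at room temperature.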

Data set [14] can be described thus: Stabilization of wild type c-Myc promoter G-quadruplex DNA (unknown origin) transfected in human SiHa cells co-expressing psiCHECK2 luciferase plasmid assessed as inhibition of gene transcription at 1.25 to 2.5 uM after 48 hrs by dual-luciferase reporter gene assay. The format is cell-based. In outline: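 SiHa cells transfected with psiCHECK2 carrying wild-type or mutant c-MYC promoter driving Renilla luciferase, firefly luciferase on same plasmid; compound added 4 h post-transfection, incubated further at 37 °C; Renilla signal normalized to firefly; three repeats, mean ± SEM.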

The test system of data set [15] is SiHa. Briefly: Antiproliferative activity against human SiHa cells assessed as reduction in colony formation at 0.5 uM measured on day 8 by crystal violet-staining based assay. The format is functional, cell-based. An outline of the steps:
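Cells seeded at 300 per well in six-well plates, exposed to compound at 37 °C, 5% CO2, with drug-containing medium replaced every 2 days; after 8 days of culture, colonies fixed with methanol and stained with crystal violet.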

Data set [16] relates to SiHa. The data set is described as follows: Induction of cell cycle arrest in human SiHa cells assessed as upregulation of p15 protein levels after 24 hrs by Western blot analysis. The format is functional, cell-based. In outline: as §7
Data set [17] can be described thus: Stabilization of c-Kit G-quadruplex DNA in human SiHa cells assessed as effect on c-Kit mRNA level at 1.25 to 5 uM fter 6 hrs by RT-PCR method. The format is ADME, cell-based. In outline:
(§8)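 SiHa cells (2.0×10^5) dosed 6 h; total RNA reverse-transcribed with oligo dT18 primer and M-MLV (42 °C 1 h, 85 °C 5 min); PCR 95 °C 5 min then 30 cycles (95 °C 30 s, 58 °C 30 s, 72 °C 40 s); products checked on agarose gel.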

For data set [18], the species on record is Homo sapiens. Briefly: Stabilization of c-Myc G-quadruplex DNA in human SiHa cells assessed as inhibition of c-Myc mRNA level at 1.25 to 5 uM after 6 hrs by RT-PCR method. The format is cell-based. In outline: as §8
For data set [19], the system named is Mus musculus. Briefly: In vivo stabilization of c-Myc G-quadruplex DNA in human SiHa cells xenografted in nude BALB/c mouse assessed as decrease in c-Myc expression at 20 mg/kg, ip administered every other day for 24 days by immunohistochemistry. The format is functional, organism-based.
Data set [20] concerns SiHa. The data set is described as follows: Induction of cell cycle arrest in human SiHa cells assessed as downregulation of Cyclin D1 protein levels after 24 hrs by Western blot analysis. The format is functional, cell-based. An outline of the steps:
as §7

The subject of data set [21] is Huh-7. Briefly: Cytotoxicity against human Huh7 cells assessed as reduction in cell viability after 24 hrs by MTT assay. The format is functional, cell-based. Conditions: Huh-7, 24 h. In outline:
as §1

Data set [22] can be described thus: Binding affinity to 1 uM c-MYC promoter G-quadruplex pu22 DNA (unknown origin) at 1 uM after 1 min by fluorescence spectroscopic analysis. An outline of the steps: as §4
The test system of data set [23] is Mus musculus. The data set is described as follows: Toxicity in nude BALB/c mouse xenografted with human SiHa cells assessed as body weight reduction at 5 to 20 mg/kg, ip administered every other day for 24 days. Conditions: in vivo, 576 h. The format is organism-based. In outline: as §5

The structures appear in SMILES notation. Calls of active or inactive are those of the source. The calls are words filed in the database; no cut-off is given here.

`CCn1c2ccccc2c2cc(-c3nc(-c4ccc(N5CCN(C)CC5)cc4)c(-c4ccc(N5CCN(C)CC5)cc4)n3-c3ccc(OC)cc3)ccc21`: the IC50 in data set [1] is 3300 nM; in data set [12], 4200 nM; in [21], 4100 nM. The Activity in [2] was 22%; in data set [3], “Not Active”; in [5], “Not Active”; in data set [6], “Non-Toxic”; in data set [7] it was “Not Active”; in data set [13] it was “Dose-dependent effect”. Moreover, the Activity result was “Dose-dependent effect” in data set [16], “Not Active” in [17], “Dose-dependent effect” in data set [20] and “Non-Toxic” in data set [23]. The Kd came to 100 nM in data set [4], 800 nM in [9] and 1000 nM in data set [11]. In addition, the TGI entry in data set [8] was “Tde”; in data set [10] it was 69%. The inhibition result in [14] and in data set [18] was “Active” throughout. The outcome in [15], in data set [19] and in [22] was Active.
